Laboratory results: ChEMBL document CHEMBL3779764, “Identification and Structure-Activity Relationships of Diarylhydrazides as Novel Potent and Selective Human Enterovirus Inhibitors” (J Med Chem, 2016)

Columns and labels:
Enterovirus A71 [1] = assay: Antiviral activity against Human enterovirus 71 infected in monkey African green Vero cells by MTS-based CPE reduction assay; format: functional, organism-based
In short: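 Vero cells (5 × 10^5) seeded, then given serial compound dilutions plus 100 TCID50 EV71. Incubated at 37 °C for 24-36 h until complete CPE in the virus-infected, compound-free control. Viability read by MTS/PMS at 498 nm. EC50 is the concentration inhibiting virus-induced CPE by 50%. At least three repeats.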

[2] = Selectivity index, ratio of CC50 for african green monkey Vero cells to EC50 for Enterovirus 71; format: toxicity, cell-based; settings: read-out: Ratio CC50/EC50
In short: (§1)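 Selectivity index is CC50/EC50, both taken from MTS-based CPE reduction assays in the same cell line (Vero or RD).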

RD = assay: Cytotoxicity against human RD cells assessed as reduction in cell viability after 24 to 36 hrs by MTS-based CPE reduction assay; format: functional
In short: (§2)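 Noninfected Vero or RD cells exposed to serial compound dilutions under the CPE-assay conditions (37 °C, 24-36 h). Viability measured by MTS/PMS absorbance at 498 nm. CC50 is the concentration causing 50% death of noninfected cells.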

Enterovirus A71 [3] = assay: Antiviral activity against Enterovirus 71 infected in human RD cells after 24 to 36 hrs by MTS-based CPE reduction assay; format: functional, organism-based
In short: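 RD cells given serial compound dilutions with EV71. Incubated at 37 °C for 24-36 h until full CPE in the virus control. Viability read by MTS/PMS at 498 nm. EC50 is the concentration giving 50% inhibition of virus-induced CPE. At least three independent experiments.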

[4] = Selectivity index, ratio of CC50 for human RD cells to EC50 for Enterovirus 71; format: toxicity, cell-based; settings: read-out: Ratio CC50/EC50; in short: as §1
[5] = Cytotoxicity against african green monkey Vero cells assessed as reduction in cell viability after 24 to 36 hrs by MTS-based CPE reduction assay; settings: chlorocebus sabaeus; in short: as §2
[6] = Enterovirus A, Vero, read-out: EC50
[7] = Enterovirus A, RD, read-out: EC50

Structure (SMILES) | EC50 (Enterovirus A71 [1]; [6]) | selectivity ratio [2] | CC50 (RD) | EC50 (Enterovirus A71 [3]; [7]) | selectivity ratio [4] | CC50 [5] | EC50 (Enterovirus A71 [1]; vero) | EC50 (Enterovirus A71 [3]; rd)
CCc1ccc(C(=O)NNc2c(Br)cccc2Br)cc1 | 0.93 µM | > 216 | > 201 µM | 1.58 µM | > 127 | > 201 µM |  | 
CCc1ccc(C(=O)NNc2c(Cl)cccc2Cl)cc1 | 0.94 µM | > 275 | > 259 µM | 1.68 µM | > 154 | > 259 µM |  | 
CCOc1ccc(C(=O)NNc2c(Cl)cccc2Cl)cc1 | 0.33 µM | > 746 | > 246 µM | 0.37 µM | > 665 | > 246 µM |  | 
COc1ccccc1C(=O)NNc1c(Br)cccc1Br | 54.2 µM | 2 |  | > 100 µM |  | 109 µM |  | 
O=C(NNc1c(Cl)cccc1Cl)c1ccc(Cl)cc1 | > 100 µM |  |  | > 100 µM |  |  |  | 
CCOc1ccc(C(=O)NNc2c(Br)cccc2Br)cc1 | 0.37 µM | > 522 | > 193 µM | 0.53 µM | > 362 | > 193 µM |  | 
O=C(NNc1c(Cl)cccc1Cl)c1ccc(F)cc1 |  |  |  |  |  |  | Not Active | Not Active
COc1cccc(OC)c1NNC(=O)c1ccc(C(C)(C)C)cc1 | 10.4 µM | > 23.4 | > 244 µM | 27.4 µM | > 8.9 | > 244 µM |  | 
O=C(NNc1c(Cl)cccc1Cl)c1cccs1 | > 100 µM |  |  | > 100 µM |  |  |  | 
Cc1cccc(Cl)c1NNC(=O)c1ccc(C(C)(C)C)cc1 | 0.79 µM | 62.3 | 63.2 µM | 0.97 µM | 65.1 | 49.2 µM |  | 
COc1ccc(C(=O)NNc2c(C)cccc2C)cc1 | 12.3 µM | > 24 | > 296 µM | 29 µM | > 10.2 | > 296 µM |  | 
CCCc1ccc(C(=O)NNc2c(Cl)cccc2Cl)cc1 | 0.42 µM | > 589 | > 248 µM | 0.44 µM | > 562 | > 248 µM |  | 
COc1ccc(C(=O)NNc2c(F)cccc2F)cc1 | 74 µM | > 3.9 |  | > 100 µM |  | > 288 µM |  | 
CCOc1ccc(C(=O)NNc2c(Cl)cc(Cl)cc2Cl)cc1 | > 100 µM |  |  | > 100 µM |  |  |  | 
Cc1ccc(C(=O)NNc2c(Br)cccc2Br)cc1 | 10.8 µM | 13.5 | 163 µM | 24.7 µM | 6.6 | 146 µM |  | 
CC(C)(C)c1ccc(C(=O)NNc2c(Cl)cccc2Cl)cc1 | 0.47 µM | 65.6 | 36.7 µM | 0.85 µM | 43.2 | 30.8 µM |  | 
Cc1cccc(Cl)c1NNC(=O)c1ccc(N(C)C)cc1 | 0.28 µM | 332 | 106 µM | 0.16 µM | 682 | 92.8 µM |  | 
COc1ccccc1C(=O)NNc1c(Cl)cccc1Cl | > 100 µM |  |  | > 100 µM |  |  |  | 
COc1ccc(C(=O)NNc2c(Br)cccc2Br)cc1 | 3.32 µM | > 60.2 | > 200 µM | 2.63 µM | > 76.1 | > 200 µM |  | 
CCc1ccc(C(=O)NNc2c(C)cccc2Cl)cc1 | 6.37 µM | 12.8 | 105 µM | 10.5 µM | 10 | 81.7 µM |  | 

Structure (SMILES) | EC50 (Enterovirus A71 [1]; [6]) | selectivity ratio [2] | CC50 (RD) | EC50 (Enterovirus A71 [3]; [7]) | selectivity ratio [4] | CC50 [5] | EC50 (Enterovirus A71 [1]; vero) | EC50 (Enterovirus A71 [3]; rd)
CCCc1ccc(C(=O)NNc2c(F)cccc2F)cc1 | 27.4 µM | > 10.1 | > 276 µM | 51.4 µM | > 5.4 | > 276 µM |  | 
CSc1ccc(C(=O)NNc2c(C)cccc2Cl)cc1 | 6.13 µM | 17.4 | 134 µM | 15.4 µM | 8.7 | 107 µM |  | 
CCOc1ccc(C(=O)NNc2c(F)cccc2F)cc1 | 66.7 µM | > 4.1 |  | > 100 µM |  | > 274 µM |  | 
Cc1ccc(C(=O)NNc2c(C)cccc2C)cc1 | 5.31 µM | > 59.2 | > 315 µM | 13.6 µM | > 23.2 | > 315 µM |  | 
COc1ccc(C(=O)NNc2c(C)cccc2Cl)cc1 | 5.74 µM | > 47.9 | > 275 µM | 15.4 µM | > 17.9 | > 275 µM |  | 
CCCc1ccc(C(=O)NNc2c(C)cccc2C)cc1 | 0.95 µM | > 298 | > 283 µM | 2.64 µM | > 107 | > 283 µM |  | 
CCOc1ccc(C(=O)NNc2c(C)cccc2Cl)cc1 | 0.39 µM | > 673 | > 262 µM | 0.82 µM | > 319 | > 262 µM |  | 
O=C(NNc1c(Br)cccc1Br)c1ccccc1 | 0.86 µM | > 251 | > 216 µM | 2.43 µM | > 89.1 | > 216 µM |  | 
O=C(NNc1c(Cl)cccc1Cl)c1ccccn1 | > 100 µM |  |  | > 100 µM |  |  |  | 
O=C(NNc1c(Cl)cccc1Cl)c1ccccc1 | > 100 µM |  |  | > 100 µM |  |  |  | 
CCOc1ccc(NNC(=O)c2c(Cl)cccc2Cl)cc1 | > 100 µM |  |  | > 100 µM |  |  |  | 
COc1ccc(C(=O)NNc2c(Cl)cccc2Cl)cc1 | 0.68 µM | > 378 | > 257 µM | 1.36 µM | > 189 | > 257 µM |  | 
CCCc1ccc(C(=O)NNc2c(C)cccc2Cl)cc1 | 0.92 µM | 87.2 | 113 µM | 2.16 µM | 52.4 | 80.2 µM |  | 
Cc1ccc(C(=O)NNc2c(C)cccc2Cl)cc1 | 13 µM | > 22.5 | > 291 µM | 26.9 µM | > 10.8 | > 291 µM |  | 
CC(C)c1cccc(C(C)C)c1NNC(=O)c1ccc(C(C)(C)C)cc1 | > 100 µM |  |  | > 100 µM |  |  |  | 
N#Cc1ccc(C(=O)NNc2c(Cl)cccc2Cl)cc1 |  |  |  |  |  |  | Not Active | Not Active
O=C(NNc1c(Cl)cccc1Cl)c1cccc(Cl)c1 |  |  |  |  |  |  | Not Active | Not Active
O=C(NNc1c(Cl)cccc1Cl)c1ccc(Br)cc1 |  |  |  |  |  |  | Not Active | Not Active
CCc1cccc(CC)c1NNC(=O)c1ccc(C(C)(C)C)cc1 | > 100 µM |  |  | > 100 µM |  |  |  | 
O=C(NNc1c(Cl)cccc1Cl)c1ccc([N+](=O)[O-])cc1 |  |  |  |  |  |  | Not Active | Not Active
